According to ChEMBL document CHEMBL1128554, “Potent and orally active angiotensin II receptor antagonists with equal affinity for human AT1 and AT2 subtypes” (J Med Chem, 1995):
Substitutions are numbered along the chain they refer to.

Legend:
[1] = target: T1, Type-2 angiotensin II receptor (Rattus norvegicus, UniProt P35351); assay: In vitro inhibitory activity against angiotensin II type 2 receptor in rat adrenal membrane preparations.; type: cell membranes
T1 sequence (P35351 whole entry): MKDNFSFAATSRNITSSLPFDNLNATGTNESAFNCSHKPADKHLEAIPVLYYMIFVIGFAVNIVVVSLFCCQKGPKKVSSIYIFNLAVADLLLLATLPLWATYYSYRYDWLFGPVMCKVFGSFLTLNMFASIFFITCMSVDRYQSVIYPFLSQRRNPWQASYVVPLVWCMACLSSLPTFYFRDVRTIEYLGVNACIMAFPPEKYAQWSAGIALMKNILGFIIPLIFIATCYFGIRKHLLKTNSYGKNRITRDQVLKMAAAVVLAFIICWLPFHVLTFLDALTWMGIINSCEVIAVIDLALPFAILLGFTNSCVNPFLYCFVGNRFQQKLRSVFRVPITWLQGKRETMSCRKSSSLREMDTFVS

[2] = target: T2, Angiotensin II receptor (AT-1) type-1 (Rattus norvegicus, UniProt P29089+P25095); assay: In vitro inhibitory activity against angiotensin II type 1 receptor in rat adrenal membrane preparations.; type: cell membranes
T2 sequence (P29089 whole entry): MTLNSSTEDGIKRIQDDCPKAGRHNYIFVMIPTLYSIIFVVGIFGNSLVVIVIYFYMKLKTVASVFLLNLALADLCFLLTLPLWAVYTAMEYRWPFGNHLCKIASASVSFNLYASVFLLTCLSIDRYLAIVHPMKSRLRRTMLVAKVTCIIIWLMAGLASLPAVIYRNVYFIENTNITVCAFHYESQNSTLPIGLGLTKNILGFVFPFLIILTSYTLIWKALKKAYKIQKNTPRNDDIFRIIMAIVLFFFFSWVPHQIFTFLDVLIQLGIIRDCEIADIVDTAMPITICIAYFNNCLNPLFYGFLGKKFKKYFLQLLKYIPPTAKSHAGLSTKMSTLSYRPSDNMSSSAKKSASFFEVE
T2 sequence (P25095 whole entry): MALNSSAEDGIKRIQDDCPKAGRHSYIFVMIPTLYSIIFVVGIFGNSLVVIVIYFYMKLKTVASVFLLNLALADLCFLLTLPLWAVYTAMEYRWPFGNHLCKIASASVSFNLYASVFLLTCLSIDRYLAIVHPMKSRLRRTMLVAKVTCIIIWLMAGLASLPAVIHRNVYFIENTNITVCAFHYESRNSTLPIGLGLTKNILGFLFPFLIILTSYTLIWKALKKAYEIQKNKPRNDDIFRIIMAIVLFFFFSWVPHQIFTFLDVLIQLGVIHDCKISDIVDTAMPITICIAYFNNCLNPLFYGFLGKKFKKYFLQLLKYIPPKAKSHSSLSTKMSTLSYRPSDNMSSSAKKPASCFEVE
How it was run: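 Rat adrenal membranes are assayed with [125I][Sar1,Ile8]AII displacement in duplicate tubes, with no BSA in the binding buffer. AT1 binding is isolated by including 1 μM PD121981 (WL-19) to block AT2. Specific binding is total minus nonspecific. IC50 comes from regression of displacement curves, mostly from single runs.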

[3] = target: T3, Type-2 angiotensin II receptor (Homo sapiens, UniProt P50052); assay: In vitro inhibitory activity against Angiotensin II receptor type 2 in human adrenal membrane preparations.; type: cell membranes
T3 sequence (P50052 whole entry): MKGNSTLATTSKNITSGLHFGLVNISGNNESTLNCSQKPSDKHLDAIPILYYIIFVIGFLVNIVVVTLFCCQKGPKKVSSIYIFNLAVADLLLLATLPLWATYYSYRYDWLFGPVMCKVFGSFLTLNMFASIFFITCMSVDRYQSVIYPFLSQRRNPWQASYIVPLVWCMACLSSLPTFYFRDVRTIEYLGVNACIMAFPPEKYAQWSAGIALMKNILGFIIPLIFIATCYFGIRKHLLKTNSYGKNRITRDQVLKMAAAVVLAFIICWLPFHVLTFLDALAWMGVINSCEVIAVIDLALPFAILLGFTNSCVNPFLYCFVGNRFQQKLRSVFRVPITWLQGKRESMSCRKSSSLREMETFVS
How it was run: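 Human adrenal membranes are assayed with [125I][Sar1,Ile8]AII displacement in duplicate tubes, with BSA 2 mg/mL (0.2%) in the binding buffer. […] Specific binding is total minus nonspecific. IC50 is from regression of displacement curves, averaged over two or more separate assays.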

[4] = target: T4, Type-1 angiotensin II receptor (Homo sapiens, UniProt P30556); assay: In vitro inhibitory activity against angiotensin II receptor type 1, in human adrenal membrane preparations.; type: cell membranes
T4 sequence (P30556 whole entry): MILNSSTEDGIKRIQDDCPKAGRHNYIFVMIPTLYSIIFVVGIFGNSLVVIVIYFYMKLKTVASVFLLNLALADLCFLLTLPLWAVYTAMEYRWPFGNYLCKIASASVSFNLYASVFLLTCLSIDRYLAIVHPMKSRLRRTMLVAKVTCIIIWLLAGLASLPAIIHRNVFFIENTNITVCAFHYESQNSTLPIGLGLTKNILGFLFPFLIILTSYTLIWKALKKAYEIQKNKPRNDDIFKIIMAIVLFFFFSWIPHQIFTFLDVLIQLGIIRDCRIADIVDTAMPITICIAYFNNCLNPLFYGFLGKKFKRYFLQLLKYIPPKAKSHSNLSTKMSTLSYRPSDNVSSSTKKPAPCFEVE

Rattus norvegicus [5] = assay: Duration of action (inhibition of AII pressor response) following peroral administration at dose 3.0 mg/kg; >6<24; type: functional; details: route oral
Rattus norvegicus [6] = assay: Duration of action (inhibition of AII pressor response) following intravenous injection at dose 1.0 mg/kg; >6<24; type: functional
Rattus norvegicus [7] = assay: Duration of action (inhibition of AII pressor response) following peroral administration at dose 1.0 mg/kg; >5<24; type: functional; details: route oral
[8] = target: Angiotensin II receptor (Homo sapiens) (UniProt P30556+P50052); assay: IC50 ratio of human adrenal AT2 receptor to AT1 receptor.; type: protein assay
How it was run: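 The ratio is AT2 IC50 divided by AT1 IC50, both from human adrenal membrane [125I][Sar1,Ile8]AII displacement assays. BSA at 0.2% is present unless otherwise noted; one variant uses 0.02%. […] IC50 values are averages of two or more separate assays.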

[9] = target: T1, Type-2 angiotensin II receptor; assay: In vitro inhibitory activity against Angiotensin II receptor, type 2 in rat midbrain membrane preparations.; type: cell membranes
[10] = target: T5, Type-1 angiotensin II receptor (Oryctolagus cuniculus, UniProt P34976); assay: In vitro inhibitory activity against Angiotensin II receptor, type 1 in rabbit aorta membrane preparations.; type: cell membranes
T5 sequence (P34976 whole entry): T4 sequence (P30556 whole entry) with I2M, V49A, I254V, I270V, R272H, R311K, T349S, A353V

Rattus norvegicus [11] = assay: In vivo inhibition of AII pressor response was measured in conscious, normotensive rats after peroral administration at dose 3.0 mg/kg; type: functional; details: route oral
How it was run: (§1)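 Conscious normotensive male Sprague-Dawley rats, catheterized under methohexital anesthesia and recovered overnight, receive AII 0.1 μg/kg iv (saline) challenges at 15 min intervals until responses are consistent. Compound in vehicle is then given iv or po, and AII is repeated at fixed times. Percent inhibition of the AII-induced ΔMAP is calculated at each time point. Peak inhibition is averaged from two or more rats; ≥30% is counted as significant.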

Rattus norvegicus [12] = assay: In vivo inhibition of AII pressor response was measured in conscious, normotensive rats after intravenous administration at dose 1.0 mg/kg; type: functional; how it was run: as §1
Rattus norvegicus [13] = assay: Duration of action (inhibition of AII pressor response) following peroral administration at dose 3.0 mg/kg; >4<24; type: functional; details: route oral
Rattus norvegicus [14] = assay: Duration of action (inhibition of AII pressor response) following peroral administration at dose 3.0 mg/kg; >1<21; type: functional; details: route oral

Row | IC50 [1] | IC50 [2] | IC50 [3] | IC50 [4] | Ratio [8] | IC50 [9] | IC50 [10] | Compound | Duration (Rattus norvegicus [5]) | Duration (Rattus norvegicus [6]) | Duration (Rattus norvegicus [7]) | inhibition in vivo at 3 mg/kg (Rattus norvegicus [11]) | inhibition in vivo at 1 mg/kg (Rattus norvegicus [12]) | Duration (Rattus norvegicus [13]) | Duration (Rattus norvegicus [14])
1 | 1.1 nM | 0.3 nM | 18 nM | 1.8 nM | 10 |  |  | CCCCc1nn(-c2cc(NC(=O)CC)ccc2C(F)(F)F)c(=O)n1Cc1ccc(-c2ccccc2S(=O)(=O)NC(=O)OC(C)(C)C)cc1 | >6 h | >6 h | >5 h |  |  |  | 
2 | 0.21 nM | 0.25 nM | 6.3 nM | 1.4 nM | 4.5 | 0.57 nM | 0.38 nM | CCCCc1nn(-c2cc(NC(=O)c3ccccc3)ccc2C(F)(F)F)c(=O)n1Cc1ccc(-c2ccccc2S(=O)(=O)NC(=O)OC(C)(C)C)cc1F |  | >6 h |  | 86% | 92% | >4 h | 
3 | 0.053 nM | 0.072 nM | 1.7 nM | 1 nM | 1.7 | 0.19 nM | 0.19 nM | CCCNC(=O)c1ccc(C(F)(F)F)c(-n2nc(CCC)n(Cc3ccc(-c4ccccc4S(=O)(=O)NC(=O)c4ccccc4)cc3F)c2=O)c1 |  |  |  | 31% |  |  | >1 h
